From ChEMBL document CHEMBL1132607, “Synthesis, pharmacological characterization, and molecular modeling of heterobicyclic amino acids related to (+)-2-aminobicyclo[3.1.0] hexane-2,6-dicarboxylic acid (LY354740): identification of two new potent, selective, and systemically active agonists for group II metabotropic glutamate receptors” (J Med Chem, 1999)

Assays:
[1] = molecular target: T1, Metabotropic glutamate receptor 2 (Homo sapiens, UniProt Q14416); assay: Ability to displace [3H]LY-341,495 from recombinant human Metabotropic glutamate receptor 2 subtypes expressed in RGT cells.; type: cell-based
[2] = molecular target: T2, Metabotropic glutamate receptor 3 (Homo sapiens, UniProt Q14832); assay: Ability to displace [3H]LY-341,495 from recombinant human Metabotropic glutamate receptor 3 expressed in RGT cells.; type: cell-based
T2 sequence (Q14832 whole entry): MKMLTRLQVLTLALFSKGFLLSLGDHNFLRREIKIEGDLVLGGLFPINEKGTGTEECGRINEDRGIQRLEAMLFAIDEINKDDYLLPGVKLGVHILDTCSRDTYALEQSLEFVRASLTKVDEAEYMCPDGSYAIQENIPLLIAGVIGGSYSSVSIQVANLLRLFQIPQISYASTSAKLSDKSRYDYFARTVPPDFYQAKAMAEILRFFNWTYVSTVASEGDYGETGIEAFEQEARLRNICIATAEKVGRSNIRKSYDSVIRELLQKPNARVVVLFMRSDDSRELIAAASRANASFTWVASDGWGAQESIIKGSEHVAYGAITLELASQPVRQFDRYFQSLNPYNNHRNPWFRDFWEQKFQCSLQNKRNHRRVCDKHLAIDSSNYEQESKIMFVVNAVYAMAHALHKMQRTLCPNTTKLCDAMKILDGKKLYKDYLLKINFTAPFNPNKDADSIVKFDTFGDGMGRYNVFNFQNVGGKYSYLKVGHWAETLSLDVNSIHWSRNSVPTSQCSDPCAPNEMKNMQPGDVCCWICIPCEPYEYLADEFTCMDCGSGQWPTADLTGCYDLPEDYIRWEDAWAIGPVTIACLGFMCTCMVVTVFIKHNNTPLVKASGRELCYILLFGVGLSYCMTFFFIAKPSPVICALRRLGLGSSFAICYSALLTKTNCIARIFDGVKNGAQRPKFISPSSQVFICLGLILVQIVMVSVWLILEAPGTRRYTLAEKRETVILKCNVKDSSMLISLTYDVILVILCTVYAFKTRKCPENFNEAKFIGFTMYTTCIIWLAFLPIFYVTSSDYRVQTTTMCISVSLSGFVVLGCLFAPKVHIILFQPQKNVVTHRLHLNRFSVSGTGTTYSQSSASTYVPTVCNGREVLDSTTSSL

[3] = Ability to displace [3H]LY-341,495 binding to Group II Metabotropic glutamate receptor from rat forebrain
Summary of the method: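 Rat forebrain homogenates; displacement of the group II-selective radioligand [3H]LY341495. Where an IC50 below 100 µM could be determined, runs were in triplicate. Values are given as mean IC50 ± standard error.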

[4] = molecular target: Glutamate receptor ionotropic, kainate; assay: Ability to displace [3H]-KA binding to Ionotropic glutamate receptor kainate from rat forebrain
Summary of the method: (§1)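 Rat forebrain homogenates; displacement of [3H]kainic acid (kainate), [3H]AMPA (AMPA) or [3H]CGP39653 (NMDA) binding, tested up to 100 000 nM. Where an IC50 below 100 µM could be determined, runs were in triplicate. Values are given as mean IC50 ± standard error.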

[5] = molecular target: T3, Glutamate receptor ionotropic, AMPA (Rattus norvegicus, UniProt P19490+P19491+P19492+P19493); assay: Ability to displace [3H]AMPA binding to Ionotropic glutamate receptor AMPA from rat forebrain; summary of the method: as §1
[6] = Ability to displace [3H]CGP-39653 binding to N-methyl-D-aspartate glutamate receptor from rat forebrain; summary of the method: as §1
[7] = system: Mus musculus; assay: Effect on limbic seizures induced by ACPD in NIH Swiss mice at 100 mg/kg dose 1 hr after systemic administration; type: functional, Limbic system
Summary of the method: (§2)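 Male NIH Swiss mice received test agent ip 1, 2 or 4 h before unilateral intracerebral injection of (1S,3R)-ACPD (400 nmol). Controls received H2O ip before ic H2O or ACPD. Mice were watched after ACPD for limbic seizures (clonic forelimb contractions, rearing to a praying stance, loss of balance, falling). Scored as number seizing/number treated (n=10); ED50 calculated.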

[8] = system: Mus musculus; assay: Effect on limbic seizures induced by ACPD in NIH Swiss mice at 30 mg/kg dose 1 hr after systemic administration; type: functional, Limbic system; summary of the method: as §2
[9] = molecular target: T1, Metabotropic glutamate receptor 2; assay: Inhibition of forskolin stimulated cAMP production in RGT cells expressing recombinant human Metabotropic glutamate receptor 2; type: functional, cell-based
[10] = molecular target: Metabotropic glutamate receptor 8 (Homo sapiens, UniProt O00222); assay: Inhibition of forskolin stimulated cAMP production in RGT cells expressing recombinant human mGluR8; type: functional, cell-based
Chain of Metabotropic glutamate receptor 8 (O00222 whole entry): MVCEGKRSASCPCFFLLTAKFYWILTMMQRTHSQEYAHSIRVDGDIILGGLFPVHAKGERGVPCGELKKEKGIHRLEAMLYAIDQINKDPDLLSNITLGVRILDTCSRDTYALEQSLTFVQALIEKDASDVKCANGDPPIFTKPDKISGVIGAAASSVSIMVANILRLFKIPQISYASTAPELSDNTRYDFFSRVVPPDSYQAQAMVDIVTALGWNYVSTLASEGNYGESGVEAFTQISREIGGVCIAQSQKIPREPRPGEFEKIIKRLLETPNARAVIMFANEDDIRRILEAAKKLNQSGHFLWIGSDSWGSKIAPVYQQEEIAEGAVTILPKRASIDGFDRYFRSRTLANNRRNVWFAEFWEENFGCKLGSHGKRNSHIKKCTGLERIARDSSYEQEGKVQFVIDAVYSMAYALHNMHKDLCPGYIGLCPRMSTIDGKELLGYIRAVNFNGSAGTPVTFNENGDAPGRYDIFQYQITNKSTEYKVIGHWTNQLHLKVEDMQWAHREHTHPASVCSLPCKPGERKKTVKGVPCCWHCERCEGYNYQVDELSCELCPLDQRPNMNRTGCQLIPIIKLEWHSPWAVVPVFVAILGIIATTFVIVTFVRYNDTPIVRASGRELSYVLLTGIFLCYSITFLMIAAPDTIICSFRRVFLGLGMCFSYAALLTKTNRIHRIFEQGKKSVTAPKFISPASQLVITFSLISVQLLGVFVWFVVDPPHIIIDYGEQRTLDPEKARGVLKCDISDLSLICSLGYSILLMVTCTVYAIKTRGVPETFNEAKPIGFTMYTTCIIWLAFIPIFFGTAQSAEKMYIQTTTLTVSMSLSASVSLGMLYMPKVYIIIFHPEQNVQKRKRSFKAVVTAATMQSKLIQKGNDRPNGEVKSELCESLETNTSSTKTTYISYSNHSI
Summary of the method: (§3)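 AV12-664 (RGT) cells co-expressing the GLAST glutamate transporter and one recombinant human mGlu receptor (mGlu1a, mGlu4a, mGlu5a, mGlu6, mGlu7a or mGlu8). Second-messenger response measured; agonist and antagonist modes tested, typically up to 10 000–100 000 nM. EC50 and Emax reported.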

[11] = molecular target: Metabotropic glutamate receptor 5 (Homo sapiens, UniProt P41594); assay: […] in RGT cells expressing recombinant human mGluR5a; type: functional, cell-based; summary of the method: as §3
[12] = molecular target: Metabotropic glutamate receptor 6 (Homo sapiens, UniProt O15303); assay: Inhibition of forskolin stimulated cAMP production in RGT cells expressing recombinant human mGluR6; type: functional, cell-based; summary of the method: as §3
Chain of Metabotropic glutamate receptor 6 (O15303 whole entry): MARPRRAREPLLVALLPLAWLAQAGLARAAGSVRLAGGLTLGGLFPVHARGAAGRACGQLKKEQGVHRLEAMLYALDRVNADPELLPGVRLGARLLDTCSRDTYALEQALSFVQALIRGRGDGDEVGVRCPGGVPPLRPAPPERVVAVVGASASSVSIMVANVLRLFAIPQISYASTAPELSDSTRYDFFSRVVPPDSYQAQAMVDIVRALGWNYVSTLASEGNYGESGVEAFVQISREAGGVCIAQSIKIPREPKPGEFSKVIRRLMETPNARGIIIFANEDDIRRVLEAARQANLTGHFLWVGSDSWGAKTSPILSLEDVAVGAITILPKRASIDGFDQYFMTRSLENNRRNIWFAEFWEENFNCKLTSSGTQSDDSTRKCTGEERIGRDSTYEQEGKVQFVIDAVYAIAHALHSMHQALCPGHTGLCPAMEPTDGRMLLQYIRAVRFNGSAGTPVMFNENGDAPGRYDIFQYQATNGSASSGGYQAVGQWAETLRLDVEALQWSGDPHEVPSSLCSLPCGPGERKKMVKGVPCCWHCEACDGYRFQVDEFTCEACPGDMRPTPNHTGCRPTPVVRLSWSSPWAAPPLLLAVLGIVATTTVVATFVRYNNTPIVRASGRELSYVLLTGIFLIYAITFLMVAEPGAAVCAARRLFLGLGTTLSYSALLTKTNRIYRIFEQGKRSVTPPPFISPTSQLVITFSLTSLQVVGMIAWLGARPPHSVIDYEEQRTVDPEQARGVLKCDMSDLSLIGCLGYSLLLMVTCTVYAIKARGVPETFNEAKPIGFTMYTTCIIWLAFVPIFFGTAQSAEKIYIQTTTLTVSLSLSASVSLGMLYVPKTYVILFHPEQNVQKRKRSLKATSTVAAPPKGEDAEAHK

[13] = molecular target: Metabotropic glutamate receptor 1 (Homo sapiens, UniProt Q13255); assay: […] in RGT cells expressing recombinant human mGluR1a; type: functional, cell-based; summary of the method: as §3
Chain of Metabotropic glutamate receptor 1 (Q13255 whole entry): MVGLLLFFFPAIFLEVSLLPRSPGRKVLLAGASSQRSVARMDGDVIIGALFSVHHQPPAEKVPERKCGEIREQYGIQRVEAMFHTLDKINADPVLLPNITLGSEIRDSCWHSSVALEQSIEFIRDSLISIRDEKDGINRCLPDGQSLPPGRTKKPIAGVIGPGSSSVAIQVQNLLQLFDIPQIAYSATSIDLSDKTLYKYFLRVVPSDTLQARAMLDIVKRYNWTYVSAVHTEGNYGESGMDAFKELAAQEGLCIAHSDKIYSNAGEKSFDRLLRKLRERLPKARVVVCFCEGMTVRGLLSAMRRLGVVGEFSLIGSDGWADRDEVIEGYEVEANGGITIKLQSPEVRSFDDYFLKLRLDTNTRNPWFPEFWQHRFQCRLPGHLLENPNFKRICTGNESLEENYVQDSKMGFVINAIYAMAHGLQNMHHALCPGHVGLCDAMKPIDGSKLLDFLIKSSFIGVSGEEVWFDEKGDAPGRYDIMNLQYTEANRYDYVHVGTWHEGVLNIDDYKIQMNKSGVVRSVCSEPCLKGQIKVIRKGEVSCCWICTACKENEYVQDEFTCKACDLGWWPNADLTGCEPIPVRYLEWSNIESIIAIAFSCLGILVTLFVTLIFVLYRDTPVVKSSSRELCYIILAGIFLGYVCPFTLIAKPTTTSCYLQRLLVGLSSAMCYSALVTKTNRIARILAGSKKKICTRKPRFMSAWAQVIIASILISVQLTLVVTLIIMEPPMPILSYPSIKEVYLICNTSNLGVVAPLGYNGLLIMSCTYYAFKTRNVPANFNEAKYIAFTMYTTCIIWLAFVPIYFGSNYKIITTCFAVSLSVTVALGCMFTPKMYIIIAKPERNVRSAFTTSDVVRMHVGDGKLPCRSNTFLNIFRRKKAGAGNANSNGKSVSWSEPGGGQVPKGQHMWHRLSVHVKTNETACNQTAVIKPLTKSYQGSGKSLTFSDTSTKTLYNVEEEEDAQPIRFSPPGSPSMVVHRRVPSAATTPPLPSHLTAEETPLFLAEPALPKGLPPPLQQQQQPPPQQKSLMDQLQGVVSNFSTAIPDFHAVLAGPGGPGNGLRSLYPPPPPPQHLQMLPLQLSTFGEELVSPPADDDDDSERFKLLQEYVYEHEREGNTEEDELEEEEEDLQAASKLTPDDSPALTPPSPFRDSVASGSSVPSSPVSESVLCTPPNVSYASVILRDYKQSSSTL

[14] = system: Mus musculus; assay: Effect on limbic seizures induced by ACPD in NIH Swiss mice 1 hr after systemic administration; type: functional; conditions: Limbic system; summary of the method: as §2
[15] = system: Mus musculus; assay: Effect on limbic seizures induced by ACPD in NIH Swiss mice 4 hr after systemic administration; type: functional; conditions: Limbic system; summary of the method: as §2
[16] = molecular target: T2, Metabotropic glutamate receptor 3; assay: Inhibition of forskolin stimulated cAMP production in RGT cells expressing recombinant human Metabotropic glutamate receptor 3; type: functional, cell-based
[17] = molecular target: Metabotropic glutamate receptor 4 (Homo sapiens, UniProt Q14833); assay: Inhibition of forskolin stimulated cAMP production in RGT cells expressing recombinant human mGluR4a; type: functional, cell-based; summary of the method: as §3
[18] = molecular target: Metabotropic glutamate receptor 7 (Homo sapiens, UniProt Q14831); assay: Inhibition of forskolin stimulated cAMP production in RGT cells expressing recombinant human mGluR7; type: functional, cell-based; summary of the method: as §3
Chain of Metabotropic glutamate receptor 7 (Q14831 whole entry): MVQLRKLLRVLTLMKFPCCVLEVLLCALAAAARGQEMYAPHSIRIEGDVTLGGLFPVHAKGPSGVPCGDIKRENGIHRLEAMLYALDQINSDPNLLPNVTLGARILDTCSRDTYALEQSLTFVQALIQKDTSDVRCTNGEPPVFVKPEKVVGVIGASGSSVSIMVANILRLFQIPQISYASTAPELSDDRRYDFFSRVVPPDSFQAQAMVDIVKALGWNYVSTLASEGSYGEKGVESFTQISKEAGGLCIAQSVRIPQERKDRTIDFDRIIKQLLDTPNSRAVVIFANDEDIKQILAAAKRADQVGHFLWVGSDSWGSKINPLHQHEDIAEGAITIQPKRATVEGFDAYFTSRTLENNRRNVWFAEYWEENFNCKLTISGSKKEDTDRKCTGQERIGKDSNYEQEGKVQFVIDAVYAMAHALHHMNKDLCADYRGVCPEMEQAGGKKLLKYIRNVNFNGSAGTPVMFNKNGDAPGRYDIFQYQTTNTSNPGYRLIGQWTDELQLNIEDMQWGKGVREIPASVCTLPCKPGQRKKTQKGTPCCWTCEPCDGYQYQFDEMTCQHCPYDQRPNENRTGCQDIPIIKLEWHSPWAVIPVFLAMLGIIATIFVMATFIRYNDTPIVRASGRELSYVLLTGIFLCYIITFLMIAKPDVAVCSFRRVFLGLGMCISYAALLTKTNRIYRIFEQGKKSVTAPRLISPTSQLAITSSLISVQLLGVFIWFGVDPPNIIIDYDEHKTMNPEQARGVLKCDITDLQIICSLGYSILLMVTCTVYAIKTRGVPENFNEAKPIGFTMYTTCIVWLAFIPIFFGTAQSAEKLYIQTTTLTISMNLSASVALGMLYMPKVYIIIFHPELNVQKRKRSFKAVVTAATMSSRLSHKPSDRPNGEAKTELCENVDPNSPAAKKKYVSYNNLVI

[19] = system: Mus musculus; assay: Effect on limbic seizures induced by ACPD in NIH Swiss mice 2 hr after systemic administration; type: functional; conditions: Limbic system; summary of the method: as §2
[20] = molecular target: T3, Glutamate receptor ionotropic, AMPA; assay: Binding affinity against Ionotropic glutamate receptor AMPA using [3H]AMPA as radioligand.; type: protein-complex assay; summary of the method: as §1

Structure (SMILES)	Ki [1]	Ki [2]	IC50 [3]	IC50 [4]	IC50 [5]	IC50 [6]	EC50 [9]	EC50 [10]	EC50 [11]	EC50 [12]	EC50 [13]	EC50 [16]	EC50 [17]	EC50 [18]	IC50 [20]	No. of mice effected/No. of treated [7]	No. of mice effected/No. of treated [8]	ED50 [14]	ED50 [15]	ED50 [19]
N[C@@]1(C(=O)O)CS[C@H]2[C@H](C(=O)O)[C@H]21 (racemic) [LY-389795]	67.2 nM	9.4 nM	26.1 nM	> 100 µM	> 100 µM	> 100 µM														
N[C@@]1(C(=O)O)CO[C@H]2[C@H](C(=O)O)[C@H]21 (stereo in doubt; (+)-9) [LY-379268]	2000 nM	1040 nM	5040 nM																	
N[C@@]1(C(=O)O)CC[C@H]2[C@H](C(=O)O)[C@H]21 [EGLUMETAD]	74.9 nM	93.3 nM	254 nM	> 100 µM		> 100 µM	11.1 nM	11.5 µM	> 100 µM	2990 nM	> 100 µM	38 nM	> 100 µM	> 100 µM	> 100 µM					

Further compounds by falling Ki [1], results first:

Ki [1]	Ki [2]	IC50 [3]	IC50 [4]	IC50 [5]	IC50 [6]	EC50 [9]	EC50 [10]	EC50 [11]	EC50 [12]	EC50 [13]	EC50 [16]	EC50 [17]	EC50 [18]	IC50 [20]	Structure (SMILES)	No. of mice effected/No. of treated [7]	No. of mice effected/No. of treated [8]	ED50 [14]	ED50 [15]	ED50 [19]
819 nM	170 nM	792 nM													N[C@@]1(C(=O)O)CS[C@H]2[C@H](C(=O)O)[C@H]21 (stereo in doubt; (+)-10) [LY-389795]					
40.6 nM	4.7 nM	8.4 nM				3.91 nM	7.34 µM	> 100 µM	2430 nM	> 100 µM	7.63 nM	> 100 µM	> 100 µM		N[C@@]1(C(=O)O)CS[C@H]2[C@H](C(=O)O)[C@H]21 (stereo in doubt; (-)-10) [LY-389795]	10	10	14 mg/kg	14 mg/kg	15 mg/kg
36.5 nM	14.3 nM	29 nM													N[C@@]1(C(=O)O)CO[C@H]2[C@H](C(=O)O)[C@H]21 (racemic) [LY-379268]					
14.1 nM	5.8 nM	15 nM	> 100 µM	> 100 µM	> 100 µM	2.69 nM	1.69 µM	> 100 µM	401 nM	> 100 µM	4.58 nM	21.1 µM	> 100 µM		N[C@@]1(C(=O)O)CO[C@H]2[C@H](C(=O)O)[C@H]21 (stereo in doubt; (-)-9) [LY-379268]	10	10	19 mg/kg	26 mg/kg	6 mg/kg
